Assay [1] concerns Staphylococcus aureus. Kind of assay: Antimicrobial activity against Staphylococcus aureus. It is filed as functional. The essentials: (§1)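 Agar microdilution MIC. Compounds in DMSO, serially 2-fold diluted and mixed 1:100 into melted Mueller-Hinton agar, giving final concentrations of 0.03–128 µg/mL. Strains were S. aureus ATCC 25923 and MRSA SK1. Inocula were spotted onto the agar and incubated at 35 °C for 18 h. MIC was the lowest concentration preventing visible growth. Vancomycin was the positive control; DMSO agar was the growth control.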

Assay [2] has as its system Staphylococcus aureus. Kind of assay: Antimicrobial activity against methicillin-resistant Staphylococcus aureus. It is filed as functional. The essentials: as §1

Converted amounts (≈) assume the structure as drawn. The source made the active and inactive calls. No cut-off for these calls is given here.

As to `CC1=CC(=O)CC(C)(C)[C@@]1(O)/C=C/C(C)=C\C(=O)O`, the result in the assay on Staphylococcus aureus [1] and with Staphylococcus aureus [2] was inactive.

Regarding `COc1cc(/C(C)=C/CO)oc(=O)c1`, the result with Staphylococcus aureus [1] and in the assay with Staphylococcus aureus [2] was inactive.

As for `CC1=CC(=O)CC(C)(C)[C@H]1/C=C/C(C)=C\C(=O)O`, the outcome in the assay with Staphylococcus aureus [1] and with Staphylococcus aureus [2] was inactive.

On to `COC(=O)C(Cc1ccccc1)OC(CC(C)C)C(=O)O[C@H]1C(=O)C(CO)=C[C@@H](O)[C@@H]1O` (stereo partly specified), for which the result with Staphylococcus aureus [1] and in the assay with Staphylococcus aureus [2] was inactive.

For the compound `C/C=C(\C)c1cc(OC)cc(=O)o1`, the result with Staphylococcus aureus [1] and in the assay on Staphylococcus aureus [2] was inactive.

The term MIC denotes the lowest concentration found to suppress growth. Higher therefore signals a less susceptible organism. For the compound `O=C1C(CO)=C[C@@H](O)[C@H]2O[C@@H]12` [EPOXYDON], the MIC in the assay with Staphylococcus aureus [1] and against Staphylococcus aureus [2] was 128 µg/mL (≈ 820 µM) each time.

For `O=C(O[C@H]1C(=O)C(CO)=C[C@@H](O)[C@@H]1O)c1cccc(O)c1`, the result in the assay on Staphylococcus aureus [1] and in the assay on Staphylococcus aureus [2] was inactive.

Turning to `CC1=CC(=O)CC(C)(C)[C@@]1(O)/C=C/C(C)=C\C(=O)O[C@H]1C(=O)C(CO)=C[C@@H](O)[C@@H]1O` [NIGROSPOXYDON A], the MIC with Staphylococcus aureus [1] is 64 µg/mL (≈ 152 µM); in the assay on Staphylococcus aureus [2], over 128 µg/mL.

(Values after ChEMBL document CHEMBL1155935, “Epoxydons and a pyrone from the marine-derived fungus Nigrospora sp. PSU-F5” (2008).)
